The text below walks through data of ChEMBL document CHEMBL1671806, “New imidazolidinedione derivatives as antimalarial agents” (Bioorg Med Chem, 2011).

≈ marks a conversion by molar mass, not a printed value. Calls of active or inactive are those of the source. No cut-off for these calls is given here.

Series [1] has as its system Plasmodium falciparum. The series can be described thus: Antimicrobial activity against Plasmodium falciparum D6 by microdilution method. In kind it is functional, organism-based.
For series [2], the system named is Plasmodium falciparum. The series can be described thus: Antimicrobial activity against Plasmodium falciparum TM91C235 by microdilution method. In kind it is functional, organism-based.
Series [3] has as its system Plasmodium falciparum. Kind of series: Antimicrobial activity against Plasmodium falciparum W2 by microdilution method. It is filed as functional, organism-based.
Series [4] has as its system Plasmodium berghei. The series can be described thus: Antiplasmodial activity against Plasmodium berghei sporozoites infected in orally dosed mouse administered for three consecutive days one day before infection. In kind it is functional. Particulars: po, 24 h, read-out: MED. In a few lines: (§1)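 Mice were inoculated with P. berghei sporozoites. For oral dosing, compounds were ground and suspended in hydroxyethylcellulose plus Tween 80; for sc dosing, they were suspended in peanut oil. Doses were given once daily on three consecutive days: the day before, 4 h before, and the day after inoculation. Several dose levels were used, up to 320 mg/kg/day. Cure was scored.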

Series [5] in a line: Toxicity in Plasmodium berghei sporozoites infected orally dosed mouse administered for three consecutive days one day before infection. In kind it is organism-based. Particulars: in vivo, po. The essentials: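 Mice received P. berghei sporozoites. Each compound was ground and suspended in hydroxyethylcellulose plus Tween 80, then given orally at several dose levels up to 320 mg/kg/day. Dosing was once daily for three consecutive days: the day before, 4 h before, and the day after sporozoite inoculation.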

The species entered for the next series is Mus musculus. The series can be described thus: Metabolic stability in mouse liver microsome by LC-MS/MS method. Particulars: liver microsomes.
The species entered for the next series is Homo sapiens. The series can be described thus: Metabolic stability in human liver microsome by LC-MS/MS method. Conditions: liver microsomes.
Series [6] has as its system Plasmodium berghei. Kind of series: Antiplasmodial activity against Plasmodium berghei sporozoites infected in orally dosed mouse assessed as cure from infection 160 mg/kg/day, po administered for three consecutive days before infection measured after at day 31. It is filed as functional, organism-based. In a few lines: as §1
The subject of series [7] is Plasmodium cynomolgi. The series can be described thus: Antiplasmodial activity against Plasmodium cynomolgi sporozoites infected in Rhesus monkey assessed as delay in detection of parasites in blood at 30 mg/kg/day, im administered for three consecutive days before infection. It is filed as functional. Conditions: route intramuscular.
In series [8] the test system is Plasmodium cynomolgi. Kind of series: Antiplasmodial activity against Plasmodium cynomolgi sporozoites infected in Rhesus monkey assessed as duration for detection of parasites in blood at 30 mg/kg/day, im administered for three consecutive days before infection (reference value: 8 days). Particulars: route intramuscular. In kind it is functional.
The mark [9] stands for this setting: Plasmodium falciparum, D6, read-out: IC50.
The mark [10] stands for this setting: Plasmodium falciparum, TM91C235, read-out: IC50.
Where [11] appears, read: Plasmodium falciparum, W2, read-out: IC50.

Take `CC(C)N1C(=O)C(=O)N=C1/N=C(\NCCN1CCCC1)Nc1ccc(Cl)c(Cl)c1`: the IC50 is above 5 µg/mL with Plasmodium falciparum [1] (setting [9]), above 5 µg/mL with Plasmodium falciparum [2] (setting [10]), 1.32 µg/mL (≈ 3 µM) in the series on Plasmodium falciparum [3] and 1.32 µg/mL (≈ 3 µM) in the series on Plasmodium falciparum [3] (setting [11]). For the same compound, in the series with Plasmodium berghei [4], the minimal effective dose is above 160 mg/kg/day. In [5], this compound had an MTD at 3 days of at least 160 mg/kg/day. The half-life was 0.886 h in the series listed under Mus musculus and above 1 h in the series filed under Homo sapiens.

In the case of `CCCCCCN/C(=N\C1=NC(=O)C(=O)N1C(C)C)Nc1ccc(Cl)c(Cl)c1`, the IC50 in the series with Plasmodium falciparum [1] is 1.35 µg/mL (≈ 3.17 µM); in the series with Plasmodium falciparum [1] (setting [9]) it was 1.35 µg/mL (≈ 3.17 µM); in the series on Plasmodium falciparum [2], 2.8 µg/mL (≈ 6.57 µM); with Plasmodium falciparum [2] (setting [10]) it was 2.8 µg/mL (≈ 6.57 µM); in the series with Plasmodium falciparum [3], 2.62 µg/mL (≈ 6.15 µM); in the series on Plasmodium falciparum [3] (setting [11]) it was 2.62 µg/mL (≈ 6.15 µM). Moreover, the minimal effective dose with Plasmodium berghei [4] is above 160 mg/kg/day. In addition, the MTD at 3 days in series [5] is at least 160 mg/kg/day. The compound further gave a half-life in the series filed under Mus musculus of 0.131 h.

As to `CON/C(=N\C1=NC(=O)C(=O)N1C(C)C)Nc1ccc(Cl)c(Cl)c1`, the IC50 with Plasmodium falciparum [1] (setting [9]), with Plasmodium falciparum [2] (setting [10]) and with Plasmodium falciparum [3] (setting [11]) was above 5 µg/mL each time. Also, the minimal effective dose with Plasmodium berghei [4] was at least 40 mg/kg/day. Besides, the MTD at 3 days in [5] was below 40 mg/kg/day. For the same compound, in the series with Plasmodium berghei [6], the result was Active. The half-life in the series filed under Mus musculus and in the series listed under Homo sapiens was above 1 h in each case.

With `CC(C)N1C(=O)C(=O)N=C1/N=C(\NCc1ccccc1)Nc1ccc(Cl)c(Cl)c1`, the half-maximal inhibitory concentration (IC50) was 2.36 µg/mL (≈ 5.46 µM) in the series with Plasmodium falciparum [1]; 2.36 µg/mL (≈ 5.46 µM) in the series on Plasmodium falciparum [1] (setting [9]); above 5 µg/mL with Plasmodium falciparum [2] (setting [10]); 1.3 µg/mL (≈ 3.01 µM) in the series with Plasmodium falciparum [3]; 1.3 µg/mL (≈ 3.01 µM) in the series with Plasmodium falciparum [3] (setting [11]). Moreover, the minimal effective dose in the series with Plasmodium berghei [4] is above 320 mg/kg/day. The compound further registered an MTD at 3 days in [5] of at least 320 mg/kg/day. Moreover, the half-life in the series filed under Mus musculus and in the series listed under Homo sapiens was above 1 h each time.

Consider `CCN/C(=N\C1=NC(=O)C(=O)N1C(C)C)Nc1ccc(Cl)c(Cl)c1`, for which the IC50 in the series with Plasmodium falciparum [1] (setting [9]) was above 5 µg/mL; with Plasmodium falciparum [2] (setting [10]), above 5 µg/mL; in the series with Plasmodium falciparum [3] it was 1.67 µg/mL (≈ 4.51 µM); in the series on Plasmodium falciparum [3] (setting [11]), 1.67 µg/mL (≈ 4.51 µM). For the same compound, in the series with Plasmodium berghei [4], the minimal effective dose is above 160 mg/kg/day. The compound further came in with an MTD at 3 days in series [5] of at least 160 mg/kg/day. Moreover, the half-life in the series listed under Mus musculus and in the series filed under Homo sapiens was above 1 h throughout.

In the case of `CC(C)N1C(=O)C(=O)N=C1/N=C(\Nc1ccccc1)Nc1ccc(Cl)c(Cl)c1`, the IC50 with Plasmodium falciparum [1] was found to be 2.16 µg/mL (≈ 5.16 µM); in the series with Plasmodium falciparum [1] (setting [9]), 2.16 µg/mL (≈ 5.16 µM); in the series with Plasmodium falciparum [2], 2.6 µg/mL (≈ 6.22 µM); in the series on Plasmodium falciparum [2] (setting [10]) it was 2.6 µg/mL (≈ 6.22 µM); with Plasmodium falciparum [3], 0.88 µg/mL (≈ 2.1 µM); with Plasmodium falciparum [3] (setting [11]) it was 0.88 µg/mL (≈ 2.1 µM). The minimal effective dose in the series with Plasmodium berghei [4] was above 160 mg/kg/day. In [5], this compound yielded an MTD at 3 days of at least 160 mg/kg/day. The half-life in the series filed under Mus musculus and in the series listed under Homo sapiens was above 1 h in each case.

Consider `CC(C)N1C(=O)C(=O)N=C1/N=C(\NOCc1ccccc1)Nc1ccc(Cl)c(Cl)c1`, for which the IC50 with Plasmodium falciparum [1] (setting [9]), in the series on Plasmodium falciparum [2] (setting [10]) and with Plasmodium falciparum [3] (setting [11]) was above 5 µg/mL each time. The minimal effective dose in the series with Plasmodium berghei [4] is above 160 mg/kg/day. In series [5], this compound gave an MTD at 3 days of at least 160 mg/kg/day. The figures for the Time in the series with Plasmodium cynomolgi [7] and in the series on Plasmodium cynomolgi [8] were 19 days and 27 days, respectively. Besides, the half-life in the series filed under Mus musculus is 0.214 h; in the series filed under Homo sapiens, above 1 h.

As to `CC(C)N1C(=O)C(=O)N=C1/N=C(\NCCCCN1CCCC1)Nc1ccc(Cl)c(Cl)c1`, the IC50 in the series on Plasmodium falciparum [1] is 1.55 µg/mL (≈ 3.32 µM); in the series with Plasmodium falciparum [1] (setting [9]) it was 1.55 µg/mL (≈ 3.32 µM); with Plasmodium falciparum [2] (setting [10]), above 5 µg/mL; with Plasmodium falciparum [3] it was 2.3 µg/mL (≈ 4.92 µM); in the series on Plasmodium falciparum [3] (setting [11]) it was 2.3 µg/mL (≈ 4.92 µM). The minimal effective dose with Plasmodium berghei [4] is above 160 mg/kg/day. The compound further registered an MTD at 3 days in [5] of at least 160 mg/kg/day. The half-life in the series listed under Mus musculus and in the series filed under Homo sapiens was above 1 h each time.

`CC(C)N1C(=O)C(=O)N=C1/N=C(\NCCN(C)C)Nc1ccc(Cl)c(Cl)c1`: the IC50 in the series on Plasmodium falciparum [1] (setting [9]), in the series with Plasmodium falciparum [2] (setting [10]) and in the series with Plasmodium falciparum [3] (setting [11]) was above 5 µg/mL in each case. For the same compound, the minimal effective dose in the series on Plasmodium berghei [4] is above 160 mg/kg/day. The compound also returned an MTD at 3 days in series [5] of at least 160 mg/kg/day. The half-life in the series filed under Mus musculus and in the series listed under Homo sapiens was above 1 h throughout.
